Test results reported in ChEMBL document CHEMBL1146850, “Dithiocarbamic acid esters as anticancer agent. Part 1: 4-substituted-piperazine-1-carbodithioic acid 3-cyano-3,3-diphenyl-propyl esters” (Bioorg Med Chem Lett, 2006).

test system: Bel-7402; experiment: Antiproliferative activity against human Bel7402 cells by SRB assay; type: functional, cell-based; conditions: not given; call rule not given here
In short: (§1)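 Bel-7402 cells kept in RPMI-1640 with 10% FBS, penicillin 100 U/mL and streptomycin at 37 °C under humidified CO2. Exponentially growing cells seeded at 1–2.5 × 10^4 cells/mL. Compound added 24 h later, with medium only for controls. Incubation 48 h, then viable cells counted by SRB. Screened at four concentrations, with single-concentration data given at 33.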

First: CN1CCN(C(=S)SCCC(C#N)(c2ccccc2)c2ccccc2)CC1
Second: N#CC(CCSC(=S)N1CCN(CCO)CC1)(c1ccccc1)c1ccccc1
The IC50 of the first is 2.3-fold higher: 27.1 µM for the first, 11.7 µM for the second. The second is the more potent here.

Work on `N#CC(CCSC(=S)N1CCNCC1)(c1ccccc1)c1ccccc1` yielded an IC50 of 11.5 µM.

test system: Rattus norvegicus; experiment: Toxicity in rat at 10 g/kg after 10 days assessed as change in body weight relative to control; conditions: in vivo, 10000 mg/kg, 240 h

For `CN1CCN(C(=S)SCCC(C#N)(c2ccccc2)c2ccccc2)CC1.Cl`, the Activity was “Not Active”.

test system: H22; experiment: Antiproliferative activity against mouse H22 cells; type: functional; conditions: not given

`CN1CCN(C(=S)SCCC(C#N)(c2ccccc2)c2ccccc2)CC1.Cl` showed an Activity of 39.3%.

test system: Bel-7402; experiment: Antiproliferative activity against human Bel7402 cells at 33 uM by SRB assay; type: functional; conditions: not given; in short: as §1

Compared with `N#CC(CCSC(=S)N1CCN(S(=O)(=O)c2ccccc2)CC1)(c1ccccc1)c1ccccc1`, `N#CC(CCSC(=S)N1CCN(S(=O)(=O)c2ccc(F)cc2)CC1)(c1ccccc1)c1ccccc1` is higher in inhibition at 33 µM: 0% for the first, 9.7% for the second.

Compared with `N#CC(CCSC(=S)N1CCN(c2ccc([N+](=O)[O-])cc2)CC1)(c1ccccc1)c1ccccc1`, `N#CC(CCSC(=S)N1CCN(c2ccc(F)cc2)CC1)(c1ccccc1)c1ccccc1` is higher in inhibition at 33 µM: 2.2% for the first, 15.9% for the second.

First: COc1cccc(N2CCN(C(=S)SCCC(C#N)(c3ccccc3)c3ccccc3)CC2)c1
Second: COc1ccc(N2CCN(C(=S)SCCC(C#N)(c3ccccc3)c3ccccc3)CC2)cc1
The inhibition at 33 µM of the first is higher: 15.5% for the first, 14.9% for the second.

Going from `CCOC(=O)N1CCN(C(=S)SCCC(C#N)(c2ccccc2)c2ccccc2)CC1` to `N#CC(CCSC(=S)N1CCN(C(=O)CCCl)CC1)(c1ccccc1)c1ccccc1`, the inhibition at 33 µM falls from 35% to 22%.

Compared with `CS(=O)(=O)N1CCN(C(=S)SCCC(C#N)(c2ccccc2)c2ccccc2)CC1`, `CN1CCN(C(=S)SCCC(C#N)(c2ccccc2)c2ccccc2)CC1` is higher in inhibition at 33 µM: 13.4% for the first, 75.2% for the second.

Going from `N#CC(CCSC(=S)N1CCN(CCCl)CC1)(c1ccccc1)c1ccccc1` to `N#CC(CCSC(=S)N1CCN(CCO)CC1)(c1ccccc1)c1ccccc1`, the inhibition at 33 µM rises from 28.7% to 57.7%.

Going from `COc1ccc(S(=O)(=O)N2CCN(C(=S)SCCC(C#N)(c3ccccc3)c3ccccc3)CC2)cc1` to `N#CC(CCSC(=S)N1CCN(S(=O)(=O)c2ccc([N+](=O)[O-])cc2)CC1)(c1ccccc1)c1ccccc1`, the inhibition at 33 µM falls from 5.4% to 0.2%.

Compared with `N#CC(CCSC(=S)N1CCN(Cc2ccccc2)CC1)(c1ccccc1)c1ccccc1`, `N#CC(CCSC(=S)N1CCN(c2ccccc2)CC1)(c1ccccc1)c1ccccc1` is lower in inhibition at 33 µM: 4.7% for the first, 0% for the second.

First: N#CC(CCSC(=S)N1CCN(C(=O)CCBr)CC1)(c1ccccc1)c1ccccc1
Second: CS(=O)(=O)OCCC(=O)N1CCN(C(=S)SCCC(C#N)(c2ccccc2)c2ccccc2)CC1
The inhibition at 33 µM of the first is higher: 23.4% for the first, 1.09% for the second.

`COc1ccccc1N1CCN(C(=S)SCCC(C#N)(c2ccccc2)c2ccccc2)CC1` and `Cc1ccccc1N1CCN(C(=S)SCCC(C#N)(c2ccccc2)c2ccccc2)CC1` are the same in inhibition at 33 µM: 0% for the first, 0% for the second.

Going from `N#CC(CCSC(=S)N1CCN(c2ccccc2F)CC1)(c1ccccc1)c1ccccc1` to `N#CC(CCSC(=S)N1CCN(c2ccccc2Cl)CC1)(c1ccccc1)c1ccccc1`, the inhibition at 33 µM falls from 4.3% to 0%.

Compared with `CCCCCCN1CCN(C(=S)SCCC(C#N)(c2ccccc2)c2ccccc2)CC1`, `CCCCN1CCN(C(=S)SCCC(C#N)(c2ccccc2)c2ccccc2)CC1` is lower in inhibition at 33 µM: 12.7% for the first, 11% for the second.

First: N#CC(CCSC(=S)N1CCN(c2cccc(Cl)c2)CC1)(c1ccccc1)c1ccccc1
Second: N#CC(CCSC(=S)N1CCN(c2ccc(Cl)c(Cl)c2)CC1)(c1ccccc1)c1ccccc1
The inhibition at 33 µM of the first is lower: 0% for the first, 23.3% for the second.

Going from `N#CC(CCSC(=S)N1CCN(C(=O)c2ccco2)CC1)(c1ccccc1)c1ccccc1` to `N#CC(CCSC(=S)N1CCN(c2ccccn2)CC1)(c1ccccc1)c1ccccc1`, the inhibition at 33 µM rises from 17.7% to 22.6%.

Going from `N#CC(CCSC(=S)N1CCN(S(=O)(=O)c2ccccc2[N+](=O)[O-])CC1)(c1ccccc1)c1ccccc1` to `N#CC(CCSC(=S)N1CCN(S(=O)(=O)c2cccc([N+](=O)[O-])c2)CC1)(c1ccccc1)c1ccccc1`, the inhibition at 33 µM rises from 0% to 5.5%.

First: N#CC(CCSC(=S)N1CCN(S(=O)(=O)c2cccc(C(F)(F)F)c2)CC1)(c1ccccc1)c1ccccc1
Second: N#CC(CCSC(=S)N1CCN(c2cccc(C(F)(F)F)c2)CC1)(c1ccccc1)c1ccccc1
The inhibition at 33 µM of the first is lower: 0% for the first, 26.3% for the second.

First: N#CC(CCSC(=S)N1CCNCC1)(c1ccccc1)c1ccccc1
Second: CCN1CCN(C(=S)SCCC(C#N)(c2ccccc2)c2ccccc2)CC1
The inhibition at 33 µM of the first is higher: 95.5% for the first, 4.97% for the second.

Going from `N#CC(CCSC(=S)N1CCN(c2ncccn2)CC1)(c1ccccc1)c1ccccc1` to `Cc1ccc(Cl)cc1N1CCN(C(=S)SCCC(C#N)(c2ccccc2)c2ccccc2)CC1`, the inhibition at 33 µM falls from 33.2% to 14.6%.

Compared with `N#CC(CCSC(=S)N1CCN(Cc2ccc3c(c2)OCO3)CC1)(c1ccccc1)c1ccccc1`, `N#CC(CCSC(=S)N1CCN(S(=O)(=O)c2c(Cl)cccc2Cl)CC1)(c1ccccc1)c1ccccc1` is lower in inhibition at 33 µM: 16.6% for the first, 0% for the second.

For `N#CC(CCSC(=S)N1CCN(C(c2ccccc2)c2ccc(Cl)cc2)CC1)(c1ccccc1)c1ccccc1` (centres undefined), the inhibition at 33 µM was 18%.

test system: HL-60; experiment: Antiproliferative activity against human HL60 cells by MTT assay; type: functional, cell-based; conditions: not given
In short: (§2)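 HL-60 cells kept in RPMI-1640 with 10% FBS, penicillin 100 U/mL and streptomycin at 37 °C under humidified CO2. Exponentially growing cells seeded at 1–2.5 × 10^4 cells/mL. Compound added after 24 h, with medium-only controls. Exposure 48 h, then viable cells read by MTT at 570 nm absorbance. Screened at four concentrations, with single-concentration data given at 33.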

First: CN1CCN(C(=S)SCCC(C#N)(c2ccccc2)c2ccccc2)CC1
Second: N#CC(CCSC(=S)N1CCN(CCO)CC1)(c1ccccc1)c1ccccc1
The IC50 of the first is 2.5-fold lower: 9.9 µM for the first, 24.5 µM for the second.

For `N#CC(CCSC(=S)N1CCNCC1)(c1ccccc1)c1ccccc1`, the IC50 was 5.3 µM.

test system: CCRF S-180; experiment: Antiproliferative activity against mouse S180 cells; type: functional; conditions: not given

Compound `CN1CCN(C(=S)SCCC(C#N)(c2ccccc2)c2ccccc2)CC1.Cl` has an Activity of 46.4%.

test system: HL-60; experiment: Antiproliferative activity against human HL60 cells at 33 uM by MTT assay; type: functional; conditions: not given; in short: as §2

`N#CC(CCSC(=S)N1CCN(S(=O)(=O)c2ccccc2)CC1)(c1ccccc1)c1ccccc1` and `N#CC(CCSC(=S)N1CCN(S(=O)(=O)c2ccc(F)cc2)CC1)(c1ccccc1)c1ccccc1` are the same in inhibition at 33 µM: 0% for the first, 0% for the second.

Compared with `N#CC(CCSC(=S)N1CCN(c2ccc([N+](=O)[O-])cc2)CC1)(c1ccccc1)c1ccccc1`, `N#CC(CCSC(=S)N1CCN(c2ccc(F)cc2)CC1)(c1ccccc1)c1ccccc1` is lower in inhibition at 33 µM: 7.8% for the first, 0% for the second.

Going from `COc1cccc(N2CCN(C(=S)SCCC(C#N)(c3ccccc3)c3ccccc3)CC2)c1` to `COc1ccc(N2CCN(C(=S)SCCC(C#N)(c3ccccc3)c3ccccc3)CC2)cc1`, the inhibition at 33 µM falls from 9.8% to 8.5%.

First: CCOC(=O)N1CCN(C(=S)SCCC(C#N)(c2ccccc2)c2ccccc2)CC1
Second: N#CC(CCSC(=S)N1CCN(C(=O)CCCl)CC1)(c1ccccc1)c1ccccc1
The inhibition at 33 µM of the first is lower: 0% for the first, 43.3% for the second.

Compared with `CS(=O)(=O)N1CCN(C(=S)SCCC(C#N)(c2ccccc2)c2ccccc2)CC1`, `CN1CCN(C(=S)SCCC(C#N)(c2ccccc2)c2ccccc2)CC1` is higher in inhibition at 33 µM: 24.9% for the first, 79% for the second.

Going from `N#CC(CCSC(=S)N1CCN(CCCl)CC1)(c1ccccc1)c1ccccc1` to `N#CC(CCSC(=S)N1CCN(CCO)CC1)(c1ccccc1)c1ccccc1`, the inhibition at 33 µM rises from 53.6% to 92.5%.

Going from `COc1ccc(S(=O)(=O)N2CCN(C(=S)SCCC(C#N)(c3ccccc3)c3ccccc3)CC2)cc1` to `N#CC(CCSC(=S)N1CCN(S(=O)(=O)c2ccc([N+](=O)[O-])cc2)CC1)(c1ccccc1)c1ccccc1`, the inhibition at 33 µM falls from 1.5% to 0%.

Compared with `N#CC(CCSC(=S)N1CCN(Cc2ccccc2)CC1)(c1ccccc1)c1ccccc1`, `N#CC(CCSC(=S)N1CCN(c2ccccc2)CC1)(c1ccccc1)c1ccccc1` is lower in inhibition at 33 µM: 12.5% for the first, 10.5% for the second.

First: N#CC(CCSC(=S)N1CCN(C(=O)CCBr)CC1)(c1ccccc1)c1ccccc1
Second: CS(=O)(=O)OCCC(=O)N1CCN(C(=S)SCCC(C#N)(c2ccccc2)c2ccccc2)CC1
The inhibition at 33 µM of the first is higher: 82.2% for the first, 0% for the second.

Going from `COc1ccccc1N1CCN(C(=S)SCCC(C#N)(c2ccccc2)c2ccccc2)CC1` to `Cc1ccccc1N1CCN(C(=S)SCCC(C#N)(c2ccccc2)c2ccccc2)CC1`, the inhibition at 33 µM falls from 4.8% to 0%.

`N#CC(CCSC(=S)N1CCN(c2ccccc2F)CC1)(c1ccccc1)c1ccccc1` and `N#CC(CCSC(=S)N1CCN(c2ccccc2Cl)CC1)(c1ccccc1)c1ccccc1` are the same in inhibition at 33 µM: 0% for the first, 0% for the second.

Compared with `CCCCCCN1CCN(C(=S)SCCC(C#N)(c2ccccc2)c2ccccc2)CC1`, `CCCCN1CCN(C(=S)SCCC(C#N)(c2ccccc2)c2ccccc2)CC1` is lower in inhibition at 33 µM: 2.57% for the first, -13.5% for the second.

Going from `N#CC(CCSC(=S)N1CCN(c2cccc(Cl)c2)CC1)(c1ccccc1)c1ccccc1` to `N#CC(CCSC(=S)N1CCN(c2ccc(Cl)c(Cl)c2)CC1)(c1ccccc1)c1ccccc1`, the inhibition at 33 µM falls from 4.2% to 0.7%.

Going from `N#CC(CCSC(=S)N1CCN(C(=O)c2ccco2)CC1)(c1ccccc1)c1ccccc1` to `N#CC(CCSC(=S)N1CCN(c2ccccn2)CC1)(c1ccccc1)c1ccccc1`, the inhibition at 33 µM rises from 30.4% to 31.8%.

`N#CC(CCSC(=S)N1CCN(S(=O)(=O)c2ccccc2[N+](=O)[O-])CC1)(c1ccccc1)c1ccccc1` and `N#CC(CCSC(=S)N1CCN(S(=O)(=O)c2cccc([N+](=O)[O-])c2)CC1)(c1ccccc1)c1ccccc1` are the same in inhibition at 33 µM: 0% for the first, 0% for the second.

Compared with `N#CC(CCSC(=S)N1CCN(S(=O)(=O)c2cccc(C(F)(F)F)c2)CC1)(c1ccccc1)c1ccccc1`, `N#CC(CCSC(=S)N1CCN(c2cccc(C(F)(F)F)c2)CC1)(c1ccccc1)c1ccccc1` is higher in inhibition at 33 µM: 0% for the first, 8.5% for the second.

First: N#CC(CCSC(=S)N1CCNCC1)(c1ccccc1)c1ccccc1
Second: CCN1CCN(C(=S)SCCC(C#N)(c2ccccc2)c2ccccc2)CC1
The inhibition at 33 µM of the first is higher: 98.7% for the first, -7.81% for the second.

First: N#CC(CCSC(=S)N1CCN(c2ncccn2)CC1)(c1ccccc1)c1ccccc1
Second: Cc1ccc(Cl)cc1N1CCN(C(=S)SCCC(C#N)(c2ccccc2)c2ccccc2)CC1
The inhibition at 33 µM of the first is higher: 24.2% for the first, 0% for the second.

`N#CC(CCSC(=S)N1CCN(Cc2ccc3c(c2)OCO3)CC1)(c1ccccc1)c1ccccc1` and `N#CC(CCSC(=S)N1CCN(S(=O)(=O)c2c(Cl)cccc2Cl)CC1)(c1ccccc1)c1ccccc1` are the same in inhibition at 33 µM: 0% for the first, 0% for the second.

Compound `N#CC(CCSC(=S)N1CCN(C(c2ccccc2)c2ccc(Cl)cc2)CC1)(c1ccccc1)c1ccccc1` (centres undefined) has an inhibition at 33 µM of 2.7%.

test system: Rattus norvegicus; experiment: Toxicity in rat at 10 g/kg after 10 days; conditions: in vivo, 10000 mg/kg, 240 h

In the case of `CN1CCN(C(=S)SCCC(C#N)(c2ccccc2)c2ccccc2)CC1.Cl`, the Activity is reported as “Not Active”.

test system: BGC-823; experiment: Antiproliferative activity against human BGC823 cells implanted in nude mouse; type: functional; conditions: not given

In the case of `CN1CCN(C(=S)SCCC(C#N)(c2ccccc2)c2ccccc2)CC1.Cl`, the Activity is reported as 18.1%.
